Among the data in ChEMBL document CHEMBL1821721, “Probing the difference between BH3 groove of Mcl-1 and Bcl-2 protein: Implications for dual inhibitors design” (Eur J Med Chem, 2011) are Ki and IC50 values, retold here.

One may read the Ki as the equilibrium dissociation constant of an inhibitor or competing ligand from its target. In general, IC50 refers to the point on the concentration scale where inhibition reaches its midpoint. A higher IC50 goes with lower potency.

Test [1] concerns the target Induced myeloid leukemia cell differentiation protein Mcl-1 (Homo sapiens, UniProt Q07820). Briefly: Displacement of FAM-Bid peptide from human Mcl-1 after 30 mins by competitive fluorescence polarization assay. The method in brief:
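Serial compound dilutions added with 0.01% Triton X-100; polarization read after 30 min. Controls were protein plus peptide, and peptide alone. Ki calculated with an FP-specific competitive binding equation.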
(In general: Polarisation of emitted light reports the rotation of a fluorescent probe.)

For test [2], the target named is Apoptosis regulator Bcl-2 (Homo sapiens, UniProt P10415). Briefly: Displacement of FAM-Bid peptide from human recombinant Bcl2 after 30 mins by competitive fluorescence polarization assay. The method in brief:
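Bcl-2 (40 nM) preincubated with 10 nM FAM-Bid peptide (Kd 8 nM) in 100 mM potassium phosphate pH 7.5, bovine gamma globulin, 0.02% sodium azide. Serial compound dilutions added in 0.01% Triton X-100; polarization read after 30 min. Controls were protein plus peptide, and peptide alone. Ki derived from an equation developed for FP assays.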

In the next test the test system is MCF7. The test can be described thus: Cytotoxicity in human MCF7 cells overexpressing Mcl-1after 48 hrs by MTT assay. The class given is functional, cell-based. Conditions: MCF7, 48 h.
In another test the test system is K562. Briefly: Cytotoxicity in human K562 cells overexpressing Mcl-1 after 48 hrs by MTT assay. It is filed as functional, cell-based. As to conditions: K562, 48 h.
In the next test the test system is HL-60. Briefly: Cytotoxicity in human HL60 cells overexpressing Bcl-2 after 48 hrs by MTT assay. It is filed as functional, cell-based. Conditions: HL-60, 48 h.

The structures appear in SMILES notation. Bounds are passed on as bounds.

Sequence of Apoptosis regulator Bcl-2 (P10415 whole entry): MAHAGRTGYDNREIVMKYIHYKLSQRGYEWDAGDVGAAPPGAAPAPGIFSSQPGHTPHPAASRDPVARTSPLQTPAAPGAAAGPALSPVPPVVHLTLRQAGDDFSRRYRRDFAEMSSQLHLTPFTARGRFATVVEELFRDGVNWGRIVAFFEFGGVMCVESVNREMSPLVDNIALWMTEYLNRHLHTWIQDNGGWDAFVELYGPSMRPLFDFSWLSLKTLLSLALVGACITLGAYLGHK
Sequence of Induced myeloid leukemia cell differentiation protein Mcl-1 (Q07820 whole entry): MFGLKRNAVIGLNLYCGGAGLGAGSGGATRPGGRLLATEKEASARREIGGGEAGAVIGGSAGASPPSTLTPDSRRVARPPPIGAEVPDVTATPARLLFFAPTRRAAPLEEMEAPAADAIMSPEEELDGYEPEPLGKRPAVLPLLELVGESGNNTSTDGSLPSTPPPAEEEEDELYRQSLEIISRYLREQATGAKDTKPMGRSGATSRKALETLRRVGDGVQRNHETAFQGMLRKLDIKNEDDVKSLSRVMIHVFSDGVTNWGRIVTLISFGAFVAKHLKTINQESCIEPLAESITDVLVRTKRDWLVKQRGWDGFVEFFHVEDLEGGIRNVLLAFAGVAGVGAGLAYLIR

Take `Cc1ccc(Oc2ccc3c4c(cccc24)C2=NC(=O)C(C#N)=C23)cc1`: the Ki in test [1] amounted to 174 nM; in test [2], 445 nM.

In the case of `N#CC1=C2C(=NC1=O)c1cccc3c(Oc4ccc(-c5ccccc5)cc4)ccc2c13`, the Ki in test [2] worked out at 308 nM.

For `COc1ccc(Oc2ccc3c4c(cccc24)C2=NC(=O)C(C#N)=C23)cc1`, the Ki in test [1] came out at 122 nM; in test [2] it was 304 nM. The figures for the IC50 in the test on MCF7, in the test on K562 and in the test on HL-60 were 5100 nM, 4700 nM and 1900 nM, respectively.

With `CC(C)c1ccc(Oc2ccc3c4c(cccc24)C2=NC(=O)C(C#N)=C23)cc1`, the Ki in test [2] is 232 nM.

In the case of `Cc1cccc(Oc2ccc3c4c(cccc24)C2=NC(=O)C(C#N)=C23)c1`, the Ki in test [1] came out at 445 nM; in test [2], 6030 nM.

With `Cc1ccccc1Oc1ccc2c3c(cccc13)C1=NC(=O)C(C#N)=C12`, the Ki in test [1] came out at 213 nM; in test [2], 1430 nM.

As for `COc1ccccc1Oc1ccc2c3c(cccc13)C1=NC(=O)C(C#N)=C12`, the inhibitory constant (Ki) stood at 149 nM in test [1] and 886 nM in test [2].

For the molecule `COc1cccc(Oc2ccc3c4c(cccc24)C2=NC(=O)C(C#N)=C23)c1`, the Ki in test [1] is 375 nM; in test [2], 16600 nM. Also, the concentration for half-maximal inhibition (IC50) is 6400 nM in the test on MCF7, 8300 nM in the test on K562 and greater than 50000 nM in the test with HL-60.

For `CCC(C)c1ccc(Oc2ccc3c4c(cccc24)C2=NC(=O)C(C#N)=C23)cc1` (stereo not drawn), the results for the IC50 in the test on MCF7, in the test on K562 and in the test on HL-60 were 20 nM, 50 nM and 40 nM, respectively.
